ChEMBL document CHEMBL1158986, “New antimicrobial filicinic acid derivatives from Hypericum drummondii” (1991)
≈ marks a conversion by molar mass, not a printed value.

Assays:
Type in all cases: functional
[1] = test system: Mycolicibacterium smegmatis; experiment: Antimicrobial activity against Mycobacterium smegmatis after 48 hrs by twofold serial broth dilution technique
Outline: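 Mycobacterium smegmatis (ATCC 607) grown in eugon broth. Twofold serial broth dilution from 0.20 to 100 μg/ml, tubes kept at 37°, MIC read after 48 h as the lowest concentration preventing growth. Streptomycin sulfate included as standard control.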

Staphylococcus aureus = experiment: Antimicrobial activity against Staphylococcus aureus after 24 hrs by twofold serial broth dilution technique
Outline: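 S. aureus (ATCC 6538) cultured in eugon broth. Twofold serial broth dilution covering 0.20–100 μg/ml. Incubation at 37° for 24 h. MIC is the lowest concentration with no growth. Streptomycin sulfate served as standard control.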

Bacillus subtilis = experiment: Antimicrobial activity against Bacillus subtilis after 24 hrs by twofold serial broth dilution technique
Outline: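 B. subtilis (ATCC 6633) cultured in eugon broth. MIC by twofold serial broth dilution, compounds tested over 0.20–100 μg/ml. Tubes incubated at 30°, read after 24 h. MIC taken as the lowest concentration inhibiting growth. Streptomycin sulfate as standard control.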

Row | Structure (SMILES) | MIC [1] | MIC (Staphylococcus aureus) | MIC (Bacillus subtilis)
1 | CC(=O)C1=C(O)C(C)(CC=C(C)C)C(O)=C(Cc2c(O)c(CC=C(C)C)c(O)c(C(C)=O)c2O)C1=O (stereo not given) [DRUMMONDIN F] | 1.56 µg/mL (≈ 3.13 µM) | 0.78 µg/mL (≈ 1.56 µM) | 0.78 µg/mL (≈ 1.56 µM)
2 | CC(=O)C1=C(O)C(C)(CC=C(C)C)C(O)=C(Cc2c(O)c(C(C)=O)c(O)c3c2OC(C)(C)C=C3)C1=O (stereo not given) [ISODRUMMONDIN D] | 1.56 µg/mL (≈ 3.14 µM) | 0.78 µg/mL (≈ 1.57 µM) | 0.2 µg/mL (≈ 0.403 µM)
3 | CN[C@@H]1[C@H](O[C@H]2[C@H](O[C@H]3[C@H](O)[C@@H](O)[C@H](N=C(N)N)[C@@H](O)[C@@H]3N=C(N)N)O[C@@H](C)[C@]2(O)C=O)O[C@@H](CO)[C@H](O)[C@H]1O [STREPTOMYCIN] | 1.56 µg/mL (≈ 2.68 µM) | 12.5 µg/mL (≈ 21.5 µM) | 0.78 µg/mL (≈ 1.34 µM)
4 | CC(=O)C1=C(O)C(C)(CC=C(C)C)C(O)=C(Cc2c(O)c3c(c(C(C)=O)c2O)OC(C)(C)C=C3)C1=O (stereo not given) [DRUMMONDIN D] | 1.56 µg/mL (≈ 3.14 µM) | 0.78 µg/mL (≈ 1.57 µM) | 0.39 µg/mL (≈ 0.785 µM)
5 | CC(=O)C1=C(O)C(C)(CC=C(C)C)C(O)=C(Cc2c(OCC=C(C)C)cc(O)c(C(C)=O)c2O)C1=O (stereo not given) [DRUMMONDIN E] | 3.12 µg/mL (≈ 6.26 µM) | 0.39 µg/mL (≈ 0.782 µM) | 0.2 µg/mL (≈ 0.401 µM)
